Measurements: ChEMBL document CHEMBL4359889 (Eur J Med Chem, 2019)

Tests used:
[1] = Octanol/water partition coefficient, logP of compound at 1 uCi vortex for 5 mins and repeated for 4 times by gamma counter method; format: physicochemical
Outline: (§1)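 Vortexed 5 min, repeated four times, then centrifuged 2×5 min at 4000 rpm, 4°C. Value taken from the ratio of octanol to aqueous activity.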

[2] = Lipophilicity, log D of the compound in octanol/pH 7.4 PBS vortex at 1 uCi for 5 mins and repeated for 4 times by gamma counter method; format: physicochemical; conditions: octanol/water, pH 7.4, 5 min; outline: as §1
[3] = Drug uptake in human NCI-H2228 cells harboring EML4-fused ALK variant 3 at 1 uCi incubated for 30 mins by radioactivity-based assay; format: ADME, cell-based; conditions: nci-h2228, 0.5 h
Outline: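 H2228 cells seeded at 10⁶ per well in RPMI-1640 with 10% FBS. Wells washed twice with ice-cold PBS, cells trypsinized 5 min at 37°C, then gamma counted. Uptake given as cpm per million cells, in triplicate.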

[4] = Biodistribution in nude mouse assessed as accumulation in brain tissue at 100 uCi, iv measured for 5 mins by PET imaging analysis; format: ADME, organism-based; conditions: in vivo
Outline: (§2)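 Dynamic PET 0–10 min after injection under anesthesia, then 10-min static scans at 30 and 60 min. Regions of interest drawn on decay-corrected whole-body coronal images and converted to %ID/cc. Mean ± SD.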

[5] = Biodistribution in nude mouse assessed as accumulation in brain tissue at 100 uCi, iv measured for 10 mins by PET imaging analysis; format: ADME, organism-based; conditions: in vivo; outline: as §2
[6] = Biodistribution in nude mouse assessed as accumulation in brain tissue at 100 uCi, iv measured for 30 mins by PET imaging analysis; format: ADME, organism-based; conditions: in vivo, 0.5 h; outline: as §2
[7] = Biodistribution in nude mouse assessed as accumulation in brain tissue at 100 uCi, iv measured for 60 mins by PET imaging analysis; format: ADME, organism-based; conditions: in vivo, 1 h; outline: as §2
[8] = Biodistribution in nude mouse assessed as accumulation in heart tissue at 100 uCi, iv measured for 5 mins by PET imaging analysis; format: ADME, organism-based; conditions: in vivo; outline: as §2
[9] = Biodistribution in nude mouse assessed as accumulation in heart tissue at 100 uCi, iv measured for 10 mins by PET imaging analysis; format: ADME, organism-based; conditions: in vivo; outline: as §2
[10] = Biodistribution in nude mouse assessed as accumulation in heart tissue at 100 uCi, iv measured for 30 mins by PET imaging analysis; format: ADME, organism-based; conditions: in vivo, 0.5 h; outline: as §2
[11] = Biodistribution in nude mouse assessed as accumulation in heart tissue at 100 uCi, iv measured for 60 mins by PET imaging analysis; format: ADME, organism-based; conditions: in vivo, 1 h; outline: as §2
[12] = Biodistribution in nude mouse assessed as accumulation in liver tissue at 100 uCi, iv measured for 5 mins by PET imaging analysis; format: ADME, organism-based; conditions: in vivo; outline: as §2
[13] = Biodistribution in nude mouse assessed as accumulation in liver tissue at 100 uCi, iv measured for 10 mins by PET imaging analysis; format: ADME, organism-based; conditions: in vivo; outline: as §2
[14] = Biodistribution in nude mouse assessed as accumulation in liver tissue at 100 uCi, iv measured for 30 mins by PET imaging analysis; format: ADME, organism-based; conditions: in vivo, 0.5 h; outline: as §2
[15] = Biodistribution in nude mouse assessed as accumulation in liver tissue at 100 uCi, iv measured for 60 mins by PET imaging analysis; format: ADME, organism-based; conditions: in vivo, 1 h; outline: as §2
[16] = Biodistribution in nude mouse assessed as accumulation in kidney tissue at 100 uCi, iv measured for 5 mins by PET imaging analysis; format: ADME, organism-based; conditions: in vivo; outline: as §2
[17] = Biodistribution in nude mouse assessed as accumulation in kidney tissue at 100 uCi, iv measured for 10 mins by PET imaging analysis; format: ADME, organism-based; conditions: in vivo; outline: as §2
[18] = Biodistribution in nude mouse assessed as accumulation in kidney tissue at 100 uCi, iv measured for 30 mins by PET imaging analysis; format: ADME, organism-based; conditions: in vivo, 0.5 h; outline: as §2
[19] = Biodistribution in nude mouse assessed as accumulation in kidney tissue at 100 uCi, iv measured for 60 mins by PET imaging analysis; format: ADME, organism-based; conditions: in vivo, 1 h; outline: as §2
[20] = Biodistribution in nude mouse assessed as accumulation in muscle tissue at 100 uCi, iv measured for 5 mins by PET imaging analysis; format: ADME, organism-based; conditions: in vivo; outline: as §2
[21] = Biodistribution in nude mouse assessed as accumulation in muscle tissue at 100 uCi, iv measured for 10 mins by PET imaging analysis; format: ADME, organism-based; conditions: in vivo; outline: as §2
[22] = Biodistribution in nude mouse assessed as accumulation in muscle tissue at 100 uCi, iv measured for 30 mins by PET imaging analysis; format: ADME, organism-based; conditions: in vivo, 0.5 h; outline: as §2
[23] = Biodistribution in nude mouse assessed as accumulation in muscle tissue at 100 uCi, iv measured for 60 mins by PET imaging analysis; format: ADME, organism-based; conditions: in vivo, 1 h; outline: as §2
[24] = Drug uptake in human H441 cells at 1 uCi incubated for 30 mins by radioactivity-based assay; format: ADME, cell-based; conditions: nci-h441, 0.5 h
Outline: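 Medium removed, two ice-cold PBS washes, trypsinised 5 min at 37°C, gamma counted. Uptake expressed as counts per minute per million cells; triplicate.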

NCI-H2228 = assay: Cytotoxicity in human NCI-H2228 cells harboring EML4-fused ALK variant 3 incubated for 72 hrs by alamar blue reagent based assay; format: functional, cell-based; conditions: NCI-H2228, 72 h
NCI-H441 = assay: Cytotoxicity in human H441 cells incubated for 72 hrs by alamar blue reagent based assay; format: cell-based
Outline: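 Cells seeded at 8,000 per well in RPMI-1640 with 10% FBS, dosed next day across a concentration range for 72 h. Alamar Blue (1:10, in phenol red-free RPMI with 10% FBS) added for 4 h, fluorescence read at ex 530/em 580 nm. IC50 from curve fit; triplicate in three independent sets, mean ± SD.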

Compound: Cc1cc(Nc2ncc(Cl)c(Nc3ccccc3S(=O)(=O)C(C)C)n2)c(OC(C)C)cc1C1CCN(CC[18F])CC1
- logP [1]: 0.97
- logD [2]: 1.51
- Drug uptake [3]: Active
- Drug uptake [4]: 6.6 %ID/cc
- Drug uptake [5]: 6.5 %ID/cc
- Drug uptake [6]: 4.6 %ID/cc
- Drug uptake [7]: 4 %ID/cc
- Drug uptake [8]: 9.1 %ID/cc
- Drug uptake [9]: 7 %ID/cc
- Drug uptake [10]: 3.1 %ID/cc
- Drug uptake [11]: 2.6 %ID/cc
- Drug uptake [12]: 16.8 %ID/cc
- Drug uptake [13]: 17.9 %ID/cc
- Drug uptake [14]: 9.5 %ID/cc
- Drug uptake [15]: 6.4 %ID/cc
- Drug uptake [16]: 20.2 %ID/cc
- Drug uptake [17]: 18.2 %ID/cc
- Drug uptake [18]: 7.2 %ID/cc
- Drug uptake [19]: 5.7 %ID/cc
- Drug uptake [20]: 3.6 %ID/cc
- Drug uptake [21]: 3.9 %ID/cc
- Drug uptake [22]: 2.4 %ID/cc
- Drug uptake [23]: 2.1 %ID/cc

Compound: CCc1cc2c(cc1N1CCC(N3CCOCC3)CC1)C(C)(C)c1c(c3ccc(C#N)cc3n1CC[18F])C2=O
- Drug uptake [24]: Active

Compound: CCc1cc2c(cc1N1CCC(N3CCOCC3)CC1)C(C)(C)c1c(c3ccc(C#N)cc3n1CCF)C2=O
- IC50 (NCI-H2228): 0.01 µM
- IC50 (NCI-H441): Non-Toxic

Compound: Cc1cc(Nc2ncc(Cl)c(Nc3ccccc3S(=O)(=O)C(C)C)n2)c(OC(C)C)cc1C1CCN(CCF)CC1
- IC50 (NCI-H2228): 24.2 µM

Compound: C[C@@H](Oc1cc(-c2cnn(C3CCN(CC[18F])CC3)c2)cnc1N)c1c(Cl)ccc(F)c1Cl
- Drug uptake [3]: Active
- Drug uptake [7]: 1.8 %ID/cc
- Drug uptake [23]: 1.2 %ID/cc

Compound: C[C@@H](Oc1cc(-c2cnn(C3CCN(CCF)CC3)c2)cnc1N)c1c(Cl)ccc(F)c1Cl
- IC50 (NCI-H2228): 7.5 µM

Compound: CCc1cc2c(cc1N1CCC(N3CCOCC3)CC1)C(C)(C)c1[nH]c3cc(C#N)ccc3c1C2=O [ALECTINIB]
- IC50 (NCI-H441): Non-Toxic
